# Test results as given in ChEMBL document CHEMBL3085723, “Design, synthesis and discovery of picomolar selective α4β2 nicotinic acetylcholine receptor ligands” (J Med Chem, 2013).
# Activity calls are given as the source filed them. The rule behind the calls is not given here.
# Columns and labels:
# [1] = Displacement of [3H]epibatidine from nAChR in rat forebrain; assay type: tissue-based
# Method in brief: (§1)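 Membranes from stably transfected cells or rat forebrain, homogenized in 50 mM Tris·HCl, pH 7.4, at 4 °C and pelleted at 36000g. […] Separation by vacuum filtration on PEI-treated GF/C filters. Ki reported.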
# HEK293 = assay: Selectivity ratio of Ki for rat alpha3beta4 nAChR expressed in HEK293 cells to Ki for human alpha4beta2 nAChR; assay type: cell-based
# [2] = target: Neuronal acetylcholine receptor; alpha4/beta4 (Rattus norvegicus, UniProt P09483+P12392); assay: Displacement of [3H]epibatidine from rat alpha4beta4 nAChR expressed in HEK293 cells after 4 hrs; assay type: cell-based; method in brief: as §1
# Neuronal acetylcholine receptor; alpha4/beta4, sequence (P09483 whole entry): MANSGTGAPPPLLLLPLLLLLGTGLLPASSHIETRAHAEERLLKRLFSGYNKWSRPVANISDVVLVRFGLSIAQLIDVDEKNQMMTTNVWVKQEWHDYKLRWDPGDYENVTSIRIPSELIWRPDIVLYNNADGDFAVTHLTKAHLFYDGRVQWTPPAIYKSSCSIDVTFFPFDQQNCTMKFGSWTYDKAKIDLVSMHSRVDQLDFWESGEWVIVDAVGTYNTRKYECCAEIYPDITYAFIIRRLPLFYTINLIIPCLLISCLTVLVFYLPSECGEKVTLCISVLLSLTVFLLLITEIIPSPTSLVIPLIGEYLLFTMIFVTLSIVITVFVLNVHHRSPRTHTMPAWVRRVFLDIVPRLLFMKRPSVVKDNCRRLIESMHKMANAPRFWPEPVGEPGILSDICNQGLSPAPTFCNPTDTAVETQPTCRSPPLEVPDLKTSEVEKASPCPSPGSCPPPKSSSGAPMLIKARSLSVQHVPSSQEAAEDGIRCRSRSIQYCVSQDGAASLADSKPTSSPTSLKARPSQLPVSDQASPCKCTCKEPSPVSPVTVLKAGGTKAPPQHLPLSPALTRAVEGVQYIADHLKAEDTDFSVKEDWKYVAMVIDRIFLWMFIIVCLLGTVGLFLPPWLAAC
# Neuronal acetylcholine receptor; alpha4/beta4, sequence (P12392 whole entry): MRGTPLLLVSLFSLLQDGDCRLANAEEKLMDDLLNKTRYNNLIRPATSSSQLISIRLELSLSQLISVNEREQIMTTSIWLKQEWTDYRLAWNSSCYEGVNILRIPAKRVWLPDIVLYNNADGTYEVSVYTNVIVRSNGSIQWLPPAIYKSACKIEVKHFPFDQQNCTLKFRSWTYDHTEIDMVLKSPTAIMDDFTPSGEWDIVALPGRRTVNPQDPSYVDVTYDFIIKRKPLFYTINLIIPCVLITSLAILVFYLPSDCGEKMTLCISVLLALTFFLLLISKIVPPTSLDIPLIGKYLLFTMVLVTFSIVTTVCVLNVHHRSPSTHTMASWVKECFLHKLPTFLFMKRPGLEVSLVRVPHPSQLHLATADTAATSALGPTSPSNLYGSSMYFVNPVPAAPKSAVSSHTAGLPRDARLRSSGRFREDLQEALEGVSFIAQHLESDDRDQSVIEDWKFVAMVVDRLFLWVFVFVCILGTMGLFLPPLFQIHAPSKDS
# [3] = target: Neuronal acetylcholine receptor; alpha2/beta4 (Rattus norvegicus, UniProt P12389+P12392); assay: Displacement of [3H]epibatidine from rat alpha2beta4 nAChR expressed in HEK293 cells after 4 hrs; assay type: cell-based; method in brief: as §1
# Neuronal acetylcholine receptor; alpha2/beta4, sequence (P12389 whole entry): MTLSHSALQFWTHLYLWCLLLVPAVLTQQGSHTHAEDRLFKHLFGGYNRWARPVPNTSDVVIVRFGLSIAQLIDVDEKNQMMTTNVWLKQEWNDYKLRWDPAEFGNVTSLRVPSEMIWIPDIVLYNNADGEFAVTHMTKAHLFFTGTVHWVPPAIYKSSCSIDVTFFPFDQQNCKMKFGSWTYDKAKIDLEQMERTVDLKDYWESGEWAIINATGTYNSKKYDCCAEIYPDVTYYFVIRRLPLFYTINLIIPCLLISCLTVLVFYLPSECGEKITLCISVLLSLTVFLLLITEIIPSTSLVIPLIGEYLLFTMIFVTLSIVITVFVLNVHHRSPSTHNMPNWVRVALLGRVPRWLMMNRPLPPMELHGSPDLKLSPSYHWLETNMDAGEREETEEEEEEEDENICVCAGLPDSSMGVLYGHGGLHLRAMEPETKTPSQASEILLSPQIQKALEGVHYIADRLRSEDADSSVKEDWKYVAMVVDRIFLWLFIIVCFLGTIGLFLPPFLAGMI
# Neuronal acetylcholine receptor; alpha2/beta4, sequence (P12392 whole entry): as the sequence (P12392 whole entry) above
# [4] = target: Neuronal acetylcholine receptor; alpha3/beta2 (Rattus norvegicus, UniProt P04757+P12390); assay: Displacement of [3H]epibatidine from rat alpha3beta2 nAChR expressed in HEK293 cells after 4 hrs; assay type: cell-based; method in brief: as §1
# Neuronal acetylcholine receptor; alpha3/beta2, sequence (P04757 whole entry): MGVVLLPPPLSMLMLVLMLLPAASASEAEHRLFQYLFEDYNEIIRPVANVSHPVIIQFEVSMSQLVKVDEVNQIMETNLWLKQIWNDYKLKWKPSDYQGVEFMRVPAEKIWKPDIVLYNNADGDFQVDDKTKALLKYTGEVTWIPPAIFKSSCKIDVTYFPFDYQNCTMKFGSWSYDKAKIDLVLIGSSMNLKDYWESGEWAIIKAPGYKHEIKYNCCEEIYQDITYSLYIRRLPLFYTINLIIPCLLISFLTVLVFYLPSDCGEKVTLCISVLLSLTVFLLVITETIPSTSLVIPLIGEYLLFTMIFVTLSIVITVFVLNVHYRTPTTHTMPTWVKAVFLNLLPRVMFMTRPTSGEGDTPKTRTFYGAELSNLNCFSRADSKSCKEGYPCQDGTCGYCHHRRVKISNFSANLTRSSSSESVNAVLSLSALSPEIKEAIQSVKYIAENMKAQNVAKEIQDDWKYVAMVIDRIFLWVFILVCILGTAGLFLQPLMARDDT
# Neuronal acetylcholine receptor; alpha3/beta2, sequence (P12390 whole entry): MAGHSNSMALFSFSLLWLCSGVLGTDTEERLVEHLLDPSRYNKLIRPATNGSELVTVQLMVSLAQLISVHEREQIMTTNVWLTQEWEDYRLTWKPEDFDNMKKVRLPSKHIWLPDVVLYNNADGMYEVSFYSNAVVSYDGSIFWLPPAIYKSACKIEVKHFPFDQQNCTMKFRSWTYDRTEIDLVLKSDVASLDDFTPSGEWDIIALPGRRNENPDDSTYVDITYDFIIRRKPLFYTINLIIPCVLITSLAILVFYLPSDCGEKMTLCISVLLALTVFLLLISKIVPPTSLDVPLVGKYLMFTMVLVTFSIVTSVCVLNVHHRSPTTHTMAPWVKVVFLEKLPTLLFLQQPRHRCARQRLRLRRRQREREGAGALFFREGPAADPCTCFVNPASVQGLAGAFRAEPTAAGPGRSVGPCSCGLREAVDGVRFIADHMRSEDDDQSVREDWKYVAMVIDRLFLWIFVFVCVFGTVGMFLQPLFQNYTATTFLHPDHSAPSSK
# [5] = target: Neuronal acetylcholine receptor; alpha2/beta2 (Rattus norvegicus, UniProt P12389+P12390); assay: Displacement of [3H]epibatidine from rat alpha2beta2 nAChR expressed in HEK293 cells after 4 hrs; assay type: cell-based; method in brief: as §1
# Neuronal acetylcholine receptor; alpha2/beta2, sequence (P12389 whole entry): as the sequence (P12389 whole entry) above
# Neuronal acetylcholine receptor; alpha2/beta2, sequence (P12390 whole entry): as the sequence (P12390 whole entry) above
# [6] = target: T1, Neuronal acetylcholine receptor; alpha4/beta2 (Homo sapiens, UniProt P17787+P43681); assay: Displacement of [3H]epibatidine from human alpha4beta2 nAChR after 4 hrs by cell-based assay
# T1 sequence (P17787 whole entry): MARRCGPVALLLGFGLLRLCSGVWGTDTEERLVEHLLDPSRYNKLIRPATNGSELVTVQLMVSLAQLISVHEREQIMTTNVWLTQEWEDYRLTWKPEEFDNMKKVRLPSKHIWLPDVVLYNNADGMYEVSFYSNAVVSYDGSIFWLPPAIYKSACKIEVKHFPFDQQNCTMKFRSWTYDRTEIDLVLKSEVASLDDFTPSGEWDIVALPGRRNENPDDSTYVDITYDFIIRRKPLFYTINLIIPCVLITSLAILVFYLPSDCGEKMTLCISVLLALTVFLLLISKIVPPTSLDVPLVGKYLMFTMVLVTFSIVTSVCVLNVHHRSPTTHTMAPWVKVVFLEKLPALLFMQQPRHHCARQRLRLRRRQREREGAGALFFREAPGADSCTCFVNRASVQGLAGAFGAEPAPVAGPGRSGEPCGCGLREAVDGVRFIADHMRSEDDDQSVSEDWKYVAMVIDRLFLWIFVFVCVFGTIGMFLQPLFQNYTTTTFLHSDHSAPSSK
# T1 sequence (P43681 whole entry): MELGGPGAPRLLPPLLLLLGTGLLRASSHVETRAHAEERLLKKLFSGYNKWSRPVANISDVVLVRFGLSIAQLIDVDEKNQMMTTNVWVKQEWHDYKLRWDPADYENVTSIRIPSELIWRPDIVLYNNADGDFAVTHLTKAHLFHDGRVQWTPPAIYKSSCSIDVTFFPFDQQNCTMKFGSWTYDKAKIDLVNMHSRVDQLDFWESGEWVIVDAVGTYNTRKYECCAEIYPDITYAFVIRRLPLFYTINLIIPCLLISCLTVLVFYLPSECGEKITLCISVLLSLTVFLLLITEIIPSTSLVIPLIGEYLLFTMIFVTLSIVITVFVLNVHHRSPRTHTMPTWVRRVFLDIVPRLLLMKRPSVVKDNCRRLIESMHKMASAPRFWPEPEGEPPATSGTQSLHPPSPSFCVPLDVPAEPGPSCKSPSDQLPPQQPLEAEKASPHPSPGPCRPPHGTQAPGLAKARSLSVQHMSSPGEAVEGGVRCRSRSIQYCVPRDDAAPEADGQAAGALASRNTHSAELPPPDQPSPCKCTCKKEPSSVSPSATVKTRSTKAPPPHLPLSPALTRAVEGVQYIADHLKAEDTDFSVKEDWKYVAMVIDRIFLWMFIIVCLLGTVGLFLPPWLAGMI
# Method in brief: (§2)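 Membranes from stably transfected cells or rat forebrain, homogenized in 50 mM Tris·HCl, pH 7.4, at 4 °C and pelleted at 36000g. Separation by vacuum filtration on PEI-treated GF/C filters. Ki reported.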
# [7] = target: T2, Neuronal acetylcholine receptor; alpha3/beta4 (Rattus norvegicus, UniProt P04757+P12392); assay: Displacement of [3H]epibatidine from rat alpha3beta4 nAChR expressed in HEK293 cells after 4 hrs; assay type: cell-based; method in brief: as §1
# T2 sequence (P04757 whole entry): as the sequence (P04757 whole entry) above
# T2 sequence (P12392 whole entry): as the sequence (P12392 whole entry) above
# [8] = target: Neuronal acetylcholine receptor subunit alpha-7 (Rattus norvegicus, UniProt Q05941); assay: Displacement of [3H]epibatidine from rat alpha7 nAChR expressed in HEK293 cells after 4 hrs; assay type: cell-based; method in brief: as §2
# Neuronal acetylcholine receptor subunit alpha-7, sequence (Q05941 whole entry): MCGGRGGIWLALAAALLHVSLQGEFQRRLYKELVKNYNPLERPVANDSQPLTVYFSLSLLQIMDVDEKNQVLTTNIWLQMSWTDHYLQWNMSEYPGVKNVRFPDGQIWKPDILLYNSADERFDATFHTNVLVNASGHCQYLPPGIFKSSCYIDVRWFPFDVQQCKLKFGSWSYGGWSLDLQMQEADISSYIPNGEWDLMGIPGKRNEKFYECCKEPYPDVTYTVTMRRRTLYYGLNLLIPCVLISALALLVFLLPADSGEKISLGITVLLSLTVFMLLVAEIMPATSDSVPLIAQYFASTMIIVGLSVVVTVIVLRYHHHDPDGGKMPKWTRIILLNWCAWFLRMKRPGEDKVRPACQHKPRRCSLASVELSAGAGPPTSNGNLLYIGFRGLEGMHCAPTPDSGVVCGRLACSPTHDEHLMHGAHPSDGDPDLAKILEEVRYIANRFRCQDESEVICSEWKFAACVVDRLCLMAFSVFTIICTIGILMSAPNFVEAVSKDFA
# [9] = Fraction unbound in rat brain homogenate at 5 uM after 4 hrs equilibrium dialysis method; assay type: ADME, tissue-based
# Method in brief: (§3)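 Test agent at 5 μM incubated in rat plasma or brain homogenate. Dialysed against PBS in a RED equilibrium dialysis device for 4 h, both sides quantified by LC/MS/MS. Unbound fraction from protein-containing vs protein-free concentrations. Brain value corrected for homogenate dilution factor D.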
# [10] = target: T1, Neuronal acetylcholine receptor; alpha4/beta2; assay: Ratio of varenicline IC50 to compound IC50 for human alpha4beta2 nAChR assessed as inhibition of nicotine-induced [86Rb+] efflux preincubated for 10 mins before nicotine exposure by liquid scintillation counting; assay type: protein-complex assay
# Method in brief: (§4)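 Human α4β2 (YXα4β2H1 cells), ⁸⁶Rb⁺-loaded. […] IC50(10′) by nonlinear regression, and the ratio taken between reference and test IC50.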
# Homo sapiens [11] = species on record: Homo sapiens; assay: Selectivity ratio of Ki for SERT (unknown origin) to Ki for human alpha4beta2 nAChR
# Rattus norvegicus [12] = assay: Antiaddiction activity in Sprague-Dawley rat assessed as decrease in nicotine intravenous self-administration at 0.3 to 1 mg/kg, sc administered on successive days 10 mins prior to test relative to vehicle-treated control; assay type: functional, organism-based
# Method in brief: (§5)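 Young adult female Sprague-Dawley rats (N = 15), singly housed on a reverse 12:12 cycle. […] Drug at 0, 0.3, 1 or 3 mg/kg sc in saline (1 mL/kg), 10 min pretest, counterbalanced, ≥2 days apart. Each dose given twice. Infusions analysed per session and per 15 min period.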
# Rattus norvegicus [13] = assay: Effect on locomotor activity in Sprague-Dawley rat assessed as increase in activity at 0.3 to 3 mg/kg, sc administered on successive days 10 mins prior to test measured for 1 hr relative to vehicle-treated control; assay type: functional, organism-based
# Method in brief: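 Separate group of young adult female Sprague-Dawley rats (N = 12), group-housed with free food. Dosed sc at 0, 0.3, 1 or 3 mg/kg in saline 10 min before a 1 h figure-eight maze session, counterbalanced, ≥2 days apart, each dose given once. Activity counted as infrared photobeam breaks in 5 min blocks.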
# [14] = target: T1, Neuronal acetylcholine receptor; alpha4/beta2; assay: Agonist activity at human alpha4beta2 nAChR assessed as induction of inward current by whole-cell voltage clamp analysis relative to acetylcholine; assay type: protein-complex assay
# Method in brief: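 Whole-cell voltage clamp at −70 mV on YXα4β2H1 cells pretreated with 1 mM carbachol for 48 h. Pipette K-gluconate/EGTA/ATP/GTP solution, pH 7.2. Perfusion saline pH 7.4 at 24 °C. Test agent 200 nM applied by bath. Current normalized to two stable prior 32 μM ACh responses given 5 min apart. n = 3 cells.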
# [15] = target: T1, Neuronal acetylcholine receptor; alpha4/beta2; assay: Agonist activity at human alpha4beta2 nAChR assessed as stimulation of [86Rb+] efflux after 2 mins by cell-based liquid scintillation counting
# Homo sapiens [16] = species on record: Homo sapiens; assay: Selectivity ratio of Ki for NET (unknown origin) to Ki for human alpha4beta2 nAChR
# Homo sapiens [17] = species on record: Homo sapiens; assay: Selectivity ratio of Ki for 5HT-1A receptor (unknown origin) to Ki for human alpha4beta2 nAChR
# Homo sapiens [18] = species on record: Homo sapiens; assay: Selectivity ratio of Ki for 5HT-1C receptor (unknown origin) to Ki for human alpha4beta2 nAChR
# Homo sapiens [19] = species on record: Homo sapiens; assay: Selectivity ratio of Ki for KOR (unknown origin) to Ki for human alpha4beta2 nAChR
# Rattus norvegicus [20] = assay: Antiaddiction activity in Sprague-Dawley rat assessed as decrease in nicotine intravenous self-administration at 3 mg/kg, sc […] relative to vehicle-treated control; assay type: functional, organism-based; set-up: dose 3 mg/kg
# Homo sapiens [21] = species on record: Homo sapiens; assay: Selectivity ratio of Ki for DAT (unknown origin) to Ki for human alpha4beta2 nAChR
# [22] = Fraction unbound in rat plasma at 5 uM after 4 hrs by equilibrium dialysis method; assay type: ADME, cell-free; method in brief: as §3
# Homo sapiens [23] = species on record: Homo sapiens; assay: Selectivity ratio of Ki for dopaminergic D1 receptor (unknown origin) to Ki for human alpha4beta2 nAChR
# Homo sapiens [24] = species on record: Homo sapiens; assay: Selectivity ratio of Ki for 5HT-1B receptor (unknown origin) to Ki for human alpha4beta2 nAChR
# Homo sapiens [25] = species on record: Homo sapiens; assay: Selectivity ratio of Ki for sigma 2 receptor (unknown origin) to Ki for human alpha4beta2 nAChR
# Homo sapiens [26] = species on record: Homo sapiens; assay: Selectivity ratio of Ki for alpha2C adrenergic receptor (unknown origin) to Ki for human alpha4beta2 nAChR
# [27] = target: T2, Neuronal acetylcholine receptor; alpha3/beta4; assay: Antagonist activity at rat alpha3beta4 nAChR expressed in HEK293 cells assessed as inhibition of nicotine-induced [86Rb+] efflux preincubated for 10 mins before nicotine exposure by liquid scintillation counting; assay type: cell-based
# Rattus norvegicus [28] = assay: Antiaddiction activity in Sprague-Dawley rat assessed as decrease in nicotine intravenous self-administration at 3 mg/kg, sc administered on successive days 10 mins prior to test measured at 15 mins time period each session relative to vehicle-treated control; assay type: functional, organism-based; set-up: dose 3 mg/kg; method in brief: as §5
# [29] = target: T1, Neuronal acetylcholine receptor; alpha4/beta2; assay: Ratio of nicotine IC50 to compound IC50 for human alpha4beta2 nAChR assessed as inhibition of nicotine-induced [86Rb+] efflux preincubated for 10 mins before nicotine exposure by liquid scintillation counting; assay type: protein-complex assay; method in brief: as §4
# [30] = target: T1, Neuronal acetylcholine receptor; alpha4/beta2; assay: Agonist activity at human alpha4beta2 nAChR assessed as stimulation of [86Rb+] efflux after 2 mins by cell-based liquid scintillation counting relative to nicotine
structure (smiles),measurement,setting,value
Cc1cc(F)cc(C#Cc2cncc(OC[C@@H]3CCN3)c2)c1,Ki,[1],1.4 nM
same,Ratio Ki,HEK293,26000
same,Ki,[2],8.1 nM
same,Ki,[3],38 nM
same,Ki,[4],0.24 nM
same,Ki,[5],0.064 nM
same,Ki,[6],0.043 nM
COc1cc(F)cc(C#Cc2cncc(OC[C@@H]3CCN3)c2)c1,Ki,[1],1.7 nM
same,Ratio Ki,HEK293,17000
same,Ki,[2],10 nM
same,Ki,[3],53 nM
same,Ki,[4],0.59 nM
same,Ki,[5],0.091 nM
same,Ki,[6],0.076 nM
c1ccc(-c2cncc(OC[C@@H]3CCN3)c2)cc1,Ki,[1],1.1 nM
same,Ratio Ki,HEK293,9280
same,Ki,[2],6.2 nM
same,Ki,[3],36 nM
same,Ki,[4],5 nM
same,Ki,[7],1300 nM
same,Ki,[8],11000 nM
same,Ki,[5],0.22 nM
same,Ki,[6],0.14 nM
CN(C)c1cc(F)cc(C#Cc2cncc(OC[C@@H]3CCN3)c2)c1,Ki,[1],0.7 nM
same,Ratio Ki,HEK293,32000
same,Ki,[2],12 nM
same,Ki,[3],66 nM
same,Ki,[4],0.46 nM
same,Ki,[5],0.053 nM
same,Ki,[6],0.031 nM
C(#Cc1cncc(OC[C@H]2CCN2)c1)c1ccccc1,Ki,[1],1.1 nM
same,Ratio Ki,HEK293,15000
same,Ki,[2],8.9 nM
same,Ki,[3],46 nM
same,Ki,[4],0.92 nM
same,Ki,[5],0.19 nM
same,Ki,[6],0.11 nM
CCCNCCOc1cncc(C#Cc2ccccc2)c1,Ki,[1],> 50000 nM
same,Ki,[2],> 50000 nM
same,Ki,[3],> 250000 nM
same,Ki,[4],> 10000 nM
same,Ki,[7],> 500000 nM
same,Ki,[8],> 25000 nM
same,Ki,[5],> 5000 nM
same,Ki,[6],> 1000 nM
CN1CC[C@H]1COc1cncc(C#Cc2ccccc2)c1,Ki,[1],30 nM
same,Ratio Ki,HEK293,33000
same,Ki,[2],1100 nM
same,Ki,[3],4100 nM
same,Ki,[4],26 nM
same,Ki,[5],2.9 nM
same,Ki,[6],1.2 nM
Cc1cccc(C#Cc2cncc(OC[C@@H]3CCN3)c2)c1,Ki,[1],1.1 nM
same,Ratio Ki,HEK293,87000
same,Ki,[2],12 nM
same,Ki,[3],46 nM
same,Ki,[4],0.34 nM
same,Ki,[5],0.053 nM
same,Ki,[6],0.046 nM
O=C(CCCN1CCC(O)(c2ccc(Cl)cc2)CC1)c1ccc(F)cc1 [HALOPERIDOL],"fraction unbound at 4 h, 5 µM",[9],0.016
C(#Cc1cncc(OC[C@@H]2CCN2)c1)c1ccccc1,Ratio IC50,[10],6
same,Ratio Ki,Homo sapiens [11],> 3000
same,Activity,Rattus norvegicus [12],inactive
same,Activity,Rattus norvegicus [13],Active
same,Ki,[1],0.5 nM
same,Activity,[14],12.6%
same,EC50,[15],10 nM
same,Ratio Ki,Homo sapiens [16],> 3000
same,Ratio Ki,HEK293,13000
same,Ratio Ki,Homo sapiens [17],> 3000
same,Ki,[2],11 nM
same,Ratio Ki,Homo sapiens [18],> 3000
same,Ratio Ki,Homo sapiens [19],> 3000
same,Activity,Rattus norvegicus [20],Active
same,Ratio Ki,Homo sapiens [21],> 3000
same,"fraction unbound at 4 h, 5 µM",[22],0.084
same,Ki,[3],58 nM
same,Ratio Ki,Homo sapiens [23],> 3000
same,Ratio Ki,Homo sapiens [24],> 3000
same,Ratio Ki,Homo sapiens [25],> 3000
same,Ki,[4],0.53 nM
same,Ki,[7],640 nM
same,Ratio Ki,Homo sapiens [26],> 3000
same,"fraction unbound at 4 h, 5 µM",[9],0.0121
same,IC50,[27],> 10000 nM
same,Ki,[5],0.11 nM
same,Activity,Rattus norvegicus [28],Active
same,Ratio IC50,[29],23
same,Ki,[6],0.049 nM
same,Emax,[30],24%
